Only some compounds are listed: those with a hit (about 11% of all), similar ones and a draw of the others.
RORA act: activators of orphan receptor RORA, primary screen, cell-based, luminescence. Nuclear receptor ROR-alpha (Homo sapiens), P35398. CHO-K1 Gal4-RORA LBD luciferase reporter; percent increase over mock-subtracted basal signal. activation, % at 10 µM. 1.5% of 65,000 active;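 active = activation above the mean of all tested compounds plus 3 SD, cut at about 49% in these data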;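 note: 0% = DMSO-treated RORA cells and 100% = added signal equal to DMSO minus mock-transfected cells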
SF-1 act: activators of human SF-1, primary screen, cell-based, CHO-K1, Gal4-SF-1 LBD, luciferase luminescence; AID 522, 2006; CHO-K1 Gal4-SF-1 LBD luciferase reporter; % increase over DMSO SF-1-specific signal; 1.9% of 65,000 active; activation, % at 10 µM; Steroidogenic factor 1 (Homo sapiens), Q13285;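 active = activation above the mean activation of all tested compounds plus 3 SD, cut at about 50% in these data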
Target sequence (Q13285 whole entry, looked up, the tested form may be a part): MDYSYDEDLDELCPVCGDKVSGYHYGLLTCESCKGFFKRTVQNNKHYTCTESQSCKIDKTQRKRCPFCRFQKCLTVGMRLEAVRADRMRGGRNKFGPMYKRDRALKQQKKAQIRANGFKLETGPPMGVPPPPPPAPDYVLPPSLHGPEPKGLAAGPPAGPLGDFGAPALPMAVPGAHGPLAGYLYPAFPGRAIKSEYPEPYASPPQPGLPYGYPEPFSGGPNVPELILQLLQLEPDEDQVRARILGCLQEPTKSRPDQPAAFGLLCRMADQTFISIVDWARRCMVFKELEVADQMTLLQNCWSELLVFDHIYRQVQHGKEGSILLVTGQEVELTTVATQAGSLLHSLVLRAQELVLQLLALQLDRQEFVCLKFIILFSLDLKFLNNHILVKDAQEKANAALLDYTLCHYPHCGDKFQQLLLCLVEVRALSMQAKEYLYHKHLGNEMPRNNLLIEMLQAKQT
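Assay system: CHO-K1 cells co-transfected with Gal4 DBD–human SF-1 LBD, 5xGal4 luciferase reporter; doses: 10 µM only; incubation: 20 h compound exposure at 37 °C after 1 h cell settling; signal: luciferase light emission; evaluation: percent activation versus DMSO; repeats: one test per compound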
Htt clearance: clearance of mutant huntingtin inclusions, primary screen, imaging, HeLa Exon1htt(103Q)mCFP, confocal imaging. aggregate imaging; zero = plate's median compound well. inhibition, % at 1.5 µM. 0.42% of 47,000 active. AID 853, 2007;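 active = inhibition of aggregate fluorescence above about 70%, also judged a hit by eye on the cell image, limit read from the data, passing the limit was not always enough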;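 note: cells exposed to compound for three days before fixation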
M1 antag: antagonists of rat M1 muscarinic receptor; CHO-M1 cells, Fluo-4 calcium, ACh EC80 antagonist mode; stronger effect = lower value; B-score at 10 µM; 3.4% of 64,000 active; AID 628, 2007;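 active = calcium fluorescence response, raw or row-and-column corrected B-score, differing from the plate sample mean either way at a set confidence level, mostly lower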
D1 mod: D1 CRE-luciferase signal change, two-sided – cell-based, HEK293 D1, dopamine EC30, D1 allosteric modulator project, primary screen. B-score at 10 µM. AID 641, 2007. 5.9% of 58,000 active. D(1A) dopamine receptor (Homo sapiens), P21728. dopamine EC30 potentiation; actives deviate in either direction;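 active = luminescence count or its row- and column-corrected plate score outside the 99.7% band of the plate's sample wells, on either side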
M1 ag: M1 muscarinic receptor agonists, primary screen, CHO-M1 cells, Fluo-4 calcium, agonist mode | Fluo-4 calcium fluorescence; stronger effect = higher value | 3% of 64,000 active | B-score at 10 µM | Muscarinic acetylcholine receptor M1;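 active = fluorescence rise, raw or as B-score row- and column-corrected plate score, outside the 99.7% band of its plate's samples, either direction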
* hit, by the source's call.

CCOC(=O)N1CCC(NC(=O)c2ccc3snnc3c2)CC1 was read as RORA act -2, SF-1 act -5, M1 antag -1.6, D1 mod -0.16 and M1 ag 1.1.
For O=C(CSc1nnc(-c2cccnc2)o1)Nc1ccccn1 the results were RORA act 33, SF-1 act 76*, Htt clearance 9, M1 antag 0.62, D1 mod 0.65 and M1 ag -0.53.
`CS(=O)(=O)NCCSc1nnnn1-c1ccccc1` gave RORA act -7, SF-1 act -11, Htt clearance -38, M1 antag -0.39, D1 mod 1.3 and M1 ag -0.89.
For CCN(C(=O)Cc1cccs1)c1nnc(-c2cccnc2)s1 the results were RORA act 18, SF-1 act 8, M1 antag 0.45, D1 mod 2.8 and M1 ag -0.84.
`CCn1ncc2c(OCc3ccc(C#N)cc3)cc(C)nc21` gave RORA act 12, SF-1 act 1, M1 antag -1.5, D1 mod -0.43 and M1 ag -0.012.
For N#Cc1c(/N=C/c2cccs2)sc2c1CCCCC2 the results were RORA act 39, SF-1 act -12, Htt clearance -3, M1 antag 0.37, D1 mod -3.6* and M1 ag -0.17.
`CCOc1ccc(C(=O)Nc2cc(=O)n(C)c(=O)n2C)cc1` gave RORA act 22, SF-1 act -1, M1 antag -0.074, D1 mod 0.47 and M1 ag -0.27.
For Cc1c(C(=O)NCc2ccoc2)oc2ccc3c(c12)C(=O)CC(C)(C)O3 the results were RORA act 71*, SF-1 act 73*, M1 antag -0.49, D1 mod 0.22 and M1 ag -0.048.
Screening O=C1CC(c2cccs2)Sc2nc3ccccc3n21 (centres undefined) returned RORA act 23, SF-1 act 80*, M1 antag 0.58, D1 mod -0.53 and M1 ag -0.036.
`Cc1ccc(-c2ccc(=O)n(CC(=O)N3CCN(c4cccc(C)c4)C(C)C3)n2)cc1` (centres undefined) gave RORA act -20, SF-1 act -20, Htt clearance -77, M1 antag -0.26, D1 mod 0.58 and M1 ag 0.47.
For CC(=O)n1c2ccccc2c2c(C#N)c(N3CCCCC3)sc21 the results were RORA act -1, SF-1 act 51*, M1 antag -0.015, D1 mod 0.32 and M1 ag -2.3.
For CC(=O)Nc1ccc(C(=O)Nc2ccc3c(c2)OCO3)cc1 the results were RORA act 29, SF-1 act 31, M1 antag -0.18 and M1 ag -0.87.
`Cc1csc(-c2coc3cc(O)cc(C)c3c2=O)n1` gave RORA act 66*, SF-1 act 68*, M1 antag -1.2, D1 mod 0.019 and M1 ag 0.63.
For O=S(=O)(Nc1cccnc1)c1ccc(Cl)c(C(F)(F)F)c1 the results were RORA act -4, SF-1 act -4, Htt clearance -7, M1 antag -0.35, D1 mod -0.17 and M1 ag 0.87.
For O=C(Nc1cccc(Cl)c1)N1CCN(Cc2ccccc2)CC1 the results were RORA act 73*, SF-1 act 85*, M1 antag 1.1, D1 mod -0.39 and M1 ag -0.96.
`CCc1nc2ccccc2n1Cc1cc(=O)n2cc(C)ccc2n1` gave RORA act -24, SF-1 act -9, Htt clearance 37, M1 antag -0.11, D1 mod -0.098 and M1 ag 0.58.
Screening CC(C)(C)NC(=O)Nc1ccc2nccnc2c1 returned RORA act 90*, SF-1 act 49, Htt clearance 26, M1 antag 0.58, D1 mod 0.63 and M1 ag -0.15.
CCOC(=O)c1ccc(NC(=O)CSc2nnnn2CCCO)cc1 was read as RORA act 7, SF-1 act -5, Htt clearance -351, M1 antag 1.8*, D1 mod -1.1 and M1 ag 0.033.
Screening O=C(CN1CCC(n2nnc3cc(F)ccc32)CC1)Nc1ccccc1N1CCOCC1 returned RORA act -10, SF-1 act 42, Htt clearance -17, M1 antag -0.067, D1 mod -3.1* and M1 ag 0.35.

Source: PubChem (several laboratories)
